Calb FLC: C. albicans growth inhibition with fluconazole, primary screen, CaCi-2 strain, Alamar Blue fluorescence; C. albicans CaCi-2 (fluconazole-resistant clinical isolate) + fluconazole, 48 h; growth inhibition, % (no concentration beside the values); 300,000 tested, 0.57% active;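 active = growth inhibition above about 58% in most replicates, limit read from the data, passing the limit was not always enough; inconclusive = exactly half the replicates above a set limit; inactive = most replicates below a set limit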;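 also: all wells also contain fluconazole at 8 µg/ml as a sub-toxic cotreatment; 0% = median of DMSO wells and 100% = median of geldanamycin control wells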
beta cell repl: inducers of MIN6 beta-cell proliferation, primary screen, ATP luminescence, uHTS. MIN6 cells proliferation, ATPlite luminescence, 48 h; cells starved in 0.2% serum; 100% = growth in 10% serum. proliferation, % at 10 µM. 330,000 tested, 0.29% active. AID 2380, 2010;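 active = compounds whose signal lies at least 3.5 SD above the mean of all wells on their plate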;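 also: 0% = DMSO-treated cells in low-serum medium and 100% = 10% serum control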
SR-BI DiI-HDL act: activators of SR-BI mediated DiI-HDL uptake, primary screen, ldlA[mSR-BI] CHO cells, DiI fluorescence. AID 504775, 2011. 320,000 tested, 0.096% active. activation, % at 12.5 µM. 3 h; 100 = double the neutral-control signal;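 active = mean replicate activation of at least 60% and every replicate at or above 60%; inconclusive = mean or all-replicate condition met, but not both; inactive = mean below 60% and not all replicates reaching 60%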;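 also: 0% = median plate neutral-control signal and 100% = twice that signal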
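Test system: SR-BI-overexpressing, LDLR-lacking CHO cells; Medium: Ham's F12 with 0.5% BSA, HEPES 25 mM, pH 7.4; Schedule: 3 h, 37 °C; Technique: bottom-read fluorescence, 550/595 nm.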
m5-HT2A agonist: mouse Htr2a agonists via beta-arrestin recruitment, primary screen, cell-based, luminescence | 5-hydroxytryptamine receptor 2A (Mus musculus), P35363 | CHO-K1 mHTR2A beta-arrestin complementation; percent of 30 µM serotonin response | activation, % at 7.6 µM | 360,000 tested, 0.66% active;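 active = activation above a run cutoff, the mean activation of all tested compounds plus 3 SD, cut at about 14% in these data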;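 also: 0% = plate median of compound wells and 100% = 30 µM serotonin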
Target sequence (P35363 whole entry, looked up): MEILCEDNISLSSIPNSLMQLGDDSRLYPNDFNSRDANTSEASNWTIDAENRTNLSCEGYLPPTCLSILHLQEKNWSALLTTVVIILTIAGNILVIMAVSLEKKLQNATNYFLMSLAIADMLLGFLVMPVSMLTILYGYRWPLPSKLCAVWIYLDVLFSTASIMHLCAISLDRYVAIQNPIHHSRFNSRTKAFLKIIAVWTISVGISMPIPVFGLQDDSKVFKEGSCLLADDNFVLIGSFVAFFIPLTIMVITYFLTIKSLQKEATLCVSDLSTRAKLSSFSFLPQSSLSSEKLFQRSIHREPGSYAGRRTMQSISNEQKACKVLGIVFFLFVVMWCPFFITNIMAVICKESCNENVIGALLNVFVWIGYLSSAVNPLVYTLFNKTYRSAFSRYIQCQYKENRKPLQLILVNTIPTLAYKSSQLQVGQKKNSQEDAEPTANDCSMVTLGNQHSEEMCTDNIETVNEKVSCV
SR-BI DiI inh: inhibitors of SR-BI mediated HDL lipid uptake, primary screen, ldlA[mSR-BI] cells, fluorescence, single point. Scavenger receptor class B member 1 (Mus musculus), Q61009. ldlA[mSR-BI] CHO cells, DiI-HDL uptake fluorescence, 3 h. inhibition, % at 12.5 µM. 320,000 tested, 0.96% active. AID 488896, 2010;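 active = mean replicate inhibition of at least 70% and a set share of replicates each scoring 70 or more; inconclusive = meets just one of the two criteria; inactive = fails both criteria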;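 also: 0% = median of neutral control wells and 100% = median of positive control wells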
Ins promoter up: insulin promoter activators in MIN6 cells, imaging, high-content screening, mouse beta cells; z-score at 5 µM; 190,000 tested, 0.3% active; MIN6 insulin promoter-GFP reporter; stronger effect = higher value;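 active = z-score above 3 at 5 µM with at least 500 cells counted in the well; inconclusive = wells under 500 cells, flagged as cytotoxic or low count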
MOR ag counter: OPRM1 agonists via beta-arrestin recruitment, confirmation, counter-screen for mouse HTR2A agonist project, cell-based, luminescence, single concentration; shares compounds with m5-HT2A agonist; U2OS OPRM1 beta-arrestin PathHunter; DMSO 0%, DAMGO 9.3 µM 100%; activation, % at 9.3 µM; 2,300 tested, 5.3% active;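 active = mean activation above the mean of DMSO-only wells plus 3 SD, cut at about 0.5% in these data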
HTR2A ag conf: mouse HTR2A agonists, beta-arrestin recruitment, confirmation, cell-based, luminescence, CHO-K1 PathHunter, triplicate; shares compounds with m5-HT2A agonist; DMSO 0%, 30 µM serotonin 100%; activation, % at 7.6 µM; 2,300 tested, 19% active;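 active = mean activation across triplicates above the hit threshold derived in the original primary screen, cut at about 15% in these data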
* = called active by the depositor; ? = inconclusive; · = not tested or not shown. Most compounds without a hit are left out; they make up all but 2.4% or so of the library.

SMILES | Calb FLC | beta cell repl | SR-BI DiI-HDL act | m5-HT2A agonist | SR-BI DiI inh | Ins promoter up | MOR ag counter | HTR2A ag conf
CCc1nc2c(OCC(=O)C(C)(C)C)cccn2c1N(C)C(=O)CC(C)C | · | · | · | 16* | · | · | -1 | -3
Cc1cc(NC(=O)COc2cccc([N+](=O)[O-])c2)no1 | 1 | -2 | 15 | 18* | -15 | · | 0 | -1
O=C(CN1C(=O)NC2(CCCC2)C1=O)NCc1ccc(Cl)cc1 | · | 0 | -13 | 19* | 13 | · | 0 | -2
O=C(COc1ccc(Br)cc1)Nc1ccc(C(=O)Nc2ccccc2C(=O)O)cc1 | 3 | -6 | 18 | 18* | -18 | · | 0 | 5
O=C(COC(=O)/C=C/c1cccc(C(F)(F)F)c1)NC(=O)NC1CCCC1 | · | -2 | 17 | 16* | -17 | · | 0 | -3
NC(=O)c1c(N)[nH]c(C(=O)c2ccccc2)c1-c1ccccc1Br | · | · | · | 7 | · | · | · | ·
Cc1nc(SCC(=O)NCCc2ccc(Cl)cc2)nc(C)c1C | 0 | -2 | 9 | 15* | -9 | -0.18 | -1 | -5
CCOc1ccc(NC(=S)NCc2ccc3c(c2)OCO3)cc1 | 4 | -3 | 5 | 15* | -5 | -0.03 | -1 | 1
CCOC(=O)C1(Cc2cccc(Cl)c2)CCCN(C(=O)c2cc(C)n(C)n2)C1 (stereo not given) | -1 | 1 | 1 | 17* | -1 | · | -1 | -2
NS(=O)(=O)c1ccc(N/N=C/c2ccc(C(=O)O)cc2)c([N+](=O)[O-])c1 | 6 | 1 | 7 | 1 | -7 | -1.2 | · | ·
COc1cc(C#Cc2ccc3cc(CCO)oc(=O)c3c2)cc(OC)c1 | · | -2 | -68 | 17* | 68 | · | 0 | -2
Cc1cc(C)c(C)c(S(=O)(=O)N2CCC(C(=O)NCc3cccs3)CC2)c1C | · | · | · | -8 | · | · | · | ·
COC(=O)c1cc(C(=O)OCC(=O)NC(=O)c2ccccc2)cc([N+](=O)[O-])c1 | 0 | 0 | 10 | 2 | -10 | · | · | ·
COc1cccc(OC)c1OCCOCCn1cnc2ccccc2c1=O | 15 | -5 | 13 | 18* | -13 | 0.6 | 0 | -3
Cc1cc(-c2ccc3ccccc3c2)n2ncnc2n1 | 32 | 0 | 3 | 21* | -3 | -0.57 | 0 | 1
O=C(COC(=O)c1cc(S(=O)(=O)N2CCCCC2)ccc1Cl)NC1CCCCC1 | · | · | · | -1 | · | · | · | ·
CCOC(=O)C1=CCC(c2cccn2C(=O)OC(C)(C)C)N(S(=O)(=O)c2ccc(C)cc2)C1 (stereo not given) | · | · | · | -3 | · | · | · | ·
OC(Cn1cnnc1)c1ccccc1 (stereo not given) | -13 | -2 | 45 | 17* | -45 | · | -1 | 1
Cc1ccc(N2NC(=O)/C(=C/c3ccc(-c4ccc(Cl)c(C(=O)O)c4)o3)C2=O)cc1C | 2 | -3 | 17 | -1 | -16 | -0.57 | · | ·
C=C(C)CN1CCN(S(=O)(=O)c2ccc(C)c(N(C)S(=O)(=O)c3ccc(C)cc3)c2C)CC1 | -1 | -6 | -2 | 22* | 2 | 0.41 | 0 | -3
COc1ccccc1CNC(=O)c1n[nH]c2ccccc12 | -6 | -1 | · | 19* | · | 0.38 | 0 | 2
CCOC(=O)N=Nc1c(O)n(CC(=O)OC)c2ccccc12 | -11 | 0 | 17 | 6 | -17 | 0.51 | · | ·
Cc1cc2nc(-c3ccc(=O)[nH]c3)n(C)c2cc1C | 1 | · | 15 | 1 | -15 | · | · | ·
Cc1ccc(N2CC(=O)N(NC(=O)CN3CCN(c4ccccc4)CC3)CC2=O)cc1 | 9 | -2 | -5 | 0 | 5 | -0.2 | · | ·
Cn1ncc2c(Nc3ccc(O)cc3)nc(Cl)nc21 | 6 | 5 | -9 | 18* | 9 | 0.07 | -1 | -3
SMILES | Calb FLC | beta cell repl | SR-BI DiI-HDL act | m5-HT2A agonist | SR-BI DiI inh | Ins promoter up | MOR ag counter | HTR2A ag conf
CC(C)(C)NC(=O)N1CCN(c2nc(-c3ccccc3)ns2)CC1 | 2 | 1 | -12 | 16* | 12 | · | 0 | -2
O=C(Nc1ccccc1)C(O)C(O)C(=O)Nc1ccccc1 (stereo not given) | -3 | -5 | 25 | 24* | -25 | -0.22 | -1 | -3
CN(C)c1ccc(-c2nc3ccccc3n2C)cc1 | -16 | -4 | -31 | 0 | 31 | -0.1 | · | ·
O=C(/C=C/c1ccc(O)cc1)c1ccccc1 | 1 | -7 | · | -3 | · | 0.17 | · | ·
O=C1C2CC=CCC2C(=O)N1Cc1ccccc1 (stereo not given) | 11 | 1 | 8 | 11 | -8 | · | · | ·
COC(=O)Oc1nsnc1N1CCOCC1 | -17 | 0 | 4 | -1 | -4 | · | · | ·
O=C(NC(c1ccc2c(c1)OCO2)c1ccccn1)C1CCN(CCOc2ccccc2)CC1 (stereo not given) | · | · | · | 3 | · | · | · | ·
c1ccc(-c2csc(CN3CCCCC3)n2)cc1 | · | · | -12 | -6 | 12 | · | · | ·
O=C(CCSc1ccc(F)cc1)NNC(=O)c1ccccc1Cl | · | -2 | 4 | 2 | -4 | · | · | ·
O=S(=O)(c1ccccc1)N1CCN(Cc2cccc(Cl)c2)CC1 | · | 0 | 7 | -4 | -7 | -0.43 | · | ·
CCOc1ccc(C(=O)Nc2ccc(NC(=O)c3ccccc3)cc2)cc1Br | 5 | -3 | -35 | 25* | 35 | · | -1 | -1
COc1ccc(C2=NN(C(=O)CCC(=O)O)C(c3ccc([N+](=O)[O-])cc3)C2)cc1 (stereo not given) | -4 | -3 | 4 | 19* | -4 | · | -1 | -4
Cc1ccc2nc(SCC(=O)Nc3ccc(F)c([N+](=O)[O-])c3)[nH]c2c1 | 2 | 0 | 9 | -2 | -9 | 0.58 | · | ·
